Results from different studies.
Protocols differ between the studies behind these lines.
Target: Serine/threonine-protein kinase 38-like (STK38L, Homo sapiens, UniProt Q9Y2H1)

Compound	effect on	mode	technique	cells	tested at	endpoint	result
Cc1ccc(C(=O)Nc2ccc(CN3CCN(C)CC3)c(C(F)(F)F)c2)cc1C#Cc1cnc2cccnn12	enzyme activity	–	–	–	23.5 nM	remaining activity	99%
Cn1c2c(c3ccc(Cl)c(Cl)c31)C(C#N)C(C)(C)NC2=O (centres unmarked)	thermal stability	–	DSF	–	10 µM	ΔTm	-0.1 °C
COc1cc(-c2cc(-c3ccc(N4CCNCC4)cc3)cnc2C)cc(OC)c1OC	enzyme activity	inhibitor	–	–	1 µM	inhibition	0%
Cn1c2c(Cl)c(Cl)ccc2c2cn[nH]c(=O)c21	thermal stability	–	DSF	–	10 µM	ΔTm	0.1 °C
CN(C)C(=O)Cn1cc(-c2nc([C@@](C)(c3ccc(-c4cnc(N)nc4)cc3)C3CC3)no2)cn1	binding	–	competition with immobilised ligand	–	1 µM	remaining binding	91%
CN1CCC2(CC1)NC(=O)c1c(c3ccc(Cl)c(Cl)c3n1C)C2C#N (racemic)	thermal stability	–	DSF	–	10 µM	ΔTm	0 °C
O=c1nc(-c2ccccn2)sc2ccccc12	binding	–	competition with immobilised ligand	–	1 µM	remaining binding	66%
CCN1CCN(Cc2ccc(NC(=O)c3ccc(C)c(Oc4ccnc5[nH]ccc45)c3)cc2C(F)(F)F)CC1	target engagement in cells	inhibitor	chemoproteomics	Huh-7	10 µM	inhibition	-12.7%
Cn1c2c(c3ccc(Cl)c(Cl)c31)C(C#N)C1(CCN(C(=O)OC(C)(C)C)CC1)NC2=O (racemic)	thermal stability	–	DSF	–	10 µM	ΔTm	-0.1 °C
CS(=O)(=O)N1CCCC(NC(=O)[C@H](CCC2CCCCC2)NC(=O)c2ccc(CNc3ncnc4c3nnn4-c3ccccc3)cc2)C1 (some centres unmarked)	binding	–	competition with immobilised ligand	–	1 µM	remaining binding	24%
Cn1c2c(Cl)c(Cl)ccc2c2cc(N)[nH]c(=O)c21	thermal stability	–	DSF	–	10 µM	ΔTm	0.3 °C
Nc1ncnc2occ(-c3ccc(NC(=O)Nc4cc(C(F)(F)F)ccc4F)cc3)c12	cell-free assay	–	–	–	20 µM	remaining signal	17%
Cc1sc(C(=O)NC2COC2)cc1-n1cc(NC(=O)Nc2c(F)cccc2Cl)cn1	enzyme activity	inhibitor	–	–	10 µM	remaining activity	95.1%
COc1cc(Cl)c(C(=O)N[C@@H](CN[C@H]2CC[C@@H](N)CC2)Cc2ccc(C#N)cc2)cc1-c1ccc(CN[C@H](C)c2ccc(C)cc2)o1	enzyme activity	inhibitor	–	–	1 µM	remaining activity	91%
CN(C(=O)c1ccccc1)c1cc(N(C)c2ccc3c(c2)CCc2ccc(C(=O)NCCN4CCOCC4)cc2C3=O)ccc1F	cell-free assay	–	competition with immobilised ligand	–	1 µM	remaining binding	47%
CC(C)(O)[C@H]1CC[C@H](Nc2ccc3ncc(-c4cccc(C(F)(F)F)c4)n3n2)CC1	enzyme activity	inhibitor	–	–	1 µM	remaining activity	91.9%
Cc1nc(N2CC[C@@H](O)C2)ncc1-c1cc(C(F)(F)F)cc2[nH]ncc12	binding	–	competition with immobilised ligand	–	1 µM	remaining binding	87%
CNc1cc(Oc2cc(C(=O)Nc3cc(N4CCN(C)CC4)cc(C(F)(F)F)c3)ccc2C)ncn1	target engagement in cells	inhibitor	chemoproteomics	Huh-7	1 µM	inhibition	-35.6%
CS(=O)(=O)c1cc(C2(NC(=O)c3cncc4c3cnn4-c3ccc(F)cc3)CC2)ccn1	cell-free assay	–	competition with immobilised ligand	–	1 µM	remaining binding	34%
Cn1c2c(c3ccc(Cl)c(Cl)c31)C(C#N)C1(CCNCC1)NC2=O (racemic)	thermal stability	–	DSF	–	10 µM	ΔTm	-0.2 °C
